Experiment [1] has as its target Procathepsin L (Homo sapiens, UniProt P07711). As to the kind of experiment: Inhibitory activity against human Cathepsin L.
The target in experiment [2] is T1, Cathepsin K (Homo sapiens, UniProt P43235).
T1 sequence (P43235 whole entry): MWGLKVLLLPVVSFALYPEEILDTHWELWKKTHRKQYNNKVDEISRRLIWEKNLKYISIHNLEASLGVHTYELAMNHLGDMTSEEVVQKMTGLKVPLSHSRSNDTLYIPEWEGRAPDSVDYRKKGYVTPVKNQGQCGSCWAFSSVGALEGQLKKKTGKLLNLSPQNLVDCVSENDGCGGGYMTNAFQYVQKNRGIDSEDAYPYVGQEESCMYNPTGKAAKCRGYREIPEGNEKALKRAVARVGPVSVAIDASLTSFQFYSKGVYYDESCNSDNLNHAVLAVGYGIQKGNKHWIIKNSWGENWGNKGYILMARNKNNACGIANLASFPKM
As to the kind of experiment: Specificity of Cathepsin K inhibition by the compound. In outline:
(§1)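 Recombinant human cathepsins B and K were expressed in Pichia pastoris and stored inhibited with MMTS or HgCl2 (B at 4 °C, K at −80 °C). Both were reactivated with 2 mM DTT and E-64 titrated. Cbz-Phe-Arg-MCA was kept well below KM, at 25 °C, pH 6.0 (50 mM phosphate, 5 mM EDTA, 0.2 M NaCl, 3% DMSO). Read-out was fluorescence at 380/440 nm. Ki came from 1/vs vs [I] plots or slow-binding analysis.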

The target of experiment [3] is Cathepsin B (Homo sapiens, UniProt P07858). As to the kind of experiment: Specificity of Cathepsin B inhibition by the compound. In outline:
as §1

SMILES strings stand for the structures. Peptide text beside a SMILES is read from it. * marks the point of attachment. Phenylacetyl(4-Ph) = O=C(Cc1ccc(-c2ccccc2)cc1)* Bounds are passed on as bounds.

Procathepsin L, sequence (P07711 whole entry): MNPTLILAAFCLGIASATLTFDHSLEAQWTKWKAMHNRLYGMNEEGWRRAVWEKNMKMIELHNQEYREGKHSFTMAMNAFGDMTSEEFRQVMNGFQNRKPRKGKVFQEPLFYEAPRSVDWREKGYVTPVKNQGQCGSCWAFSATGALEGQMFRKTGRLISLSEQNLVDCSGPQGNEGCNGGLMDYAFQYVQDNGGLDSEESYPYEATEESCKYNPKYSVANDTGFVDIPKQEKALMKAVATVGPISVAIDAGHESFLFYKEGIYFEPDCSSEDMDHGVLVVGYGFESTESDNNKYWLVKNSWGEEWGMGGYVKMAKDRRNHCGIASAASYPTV

Broadly, the Ki is a dissociation constant, usually derived from enzyme kinetics or from competition with a known ligand. Lower therefore signals a stronger hold on the target. In experiment [1], `CSCC[C@H](NC(=O)[C@H](CCCN=C(N)N)NC(=O)[C@@H](CSC)NC(=O)Cc1ccc(-c2ccccc2)cc1)C(=O)NCCc1ccccc1` registered a Ki of 240 nM. With `N=C(N)NCCC[C@@H](NC(=O)[C@H](CS)NC(=O)Cc1ccc(-c2ccccc2)cc1)C(=O)N[C@@H](Cc1ccccc1)C(=O)N[C@@H](Cc1ccccc1)C(N)=O` (stereo in doubt; 4), the affinity in experiment [1] corresponds to a Ki of 170 nM. Take `CSC[C@@H](NC(=O)Cc1ccc(-c2ccccc2)cc1)C(=O)N[C@@H](CCCN=C(N)N)C(=O)N[C@@H](CC(C)C)C(=O)NCCc1ccccc1`: the affinity in experiment [1], expressed as Ki, was 270 nM. `N=C(N)NCCC[C@H](NC(=O)[C@H](CS)NC(=O)Cc1ccc(-c2ccccc2)cc1)C(=O)N[C@@H](Cc1ccc2ccccc2c1)C(=O)NCCc1ccccc1` displayed an inhibition constant Ki in experiment [1] of 160 nM. Regarding `N=C(N)NCCC[C@H](NC(=O)[C@H](CS)NC(=O)Cc1ccc(-c2ccccc2)cc1)C(=O)N[C@@H](Cc1c[nH]c2ccccc12)C(=O)NCCc1ccccc1`, the values for the Ki in experiment [2], in experiment [1] and in experiment [3] were 1000 nM, 67 nM and 560 nM, respectively. Turning to `CSC[C@H](NC(=O)Cc1ccc(-c2ccccc2)cc1)C(=O)NCC(=O)N[C@@H](Cc1ccccc1)C(=O)N[C@@H](Cc1ccccc1)C(N)=O` ({Phenylacetyl(4-Ph)}-C(Me)GFF-NH2), the Ki in experiment [1] came out at 930 nM. Consider `CSCC[C@H](NC(C)=O)C(=O)N[C@@H](CC(N)=O)C(=O)NCC(=O)N[C@@H](Cc1ccccc1)C(=O)N[C@@H](CCC(N)=O)C(N)=O` (Ac-MNGFQ-NH2), for which the Ki in experiment [1] was > 100000 nM.

For `N=C(N)NCCC[C@H](NC(=O)[C@H](CS)NC(=O)Cc1ccc(-c2ccccc2)cc1)C(=O)N[C@@H](Cc1ccc(-c2ccccc2)cc1)C(=O)NCCc1ccccc1`, in experiment [1], affinity was put at a Ki of 270 nM. With `N=C(N)NCCC[C@H](NC(=O)[C@H](CCCN=C(N)N)NC(=O)[C@H](CS)NC(=O)Cc1ccc(-c2ccccc2)cc1)C(=O)NCCc1ccccc1`, affinity in experiment [1] was put at a Ki of 3900 nM. As to `N=C(N)NCCC[C@H](NC(=O)[C@H](CS)NC(=O)Cc1ccc(-c2ccccc2)cc1)C(=O)N[C@@H](CC1CCCCC1)C(=O)NCCc1ccccc1`, the Ki in experiment [1] came out at 160 nM.

Turning to `CC[C@H](NC(=O)[C@H](CCCN=C(N)N)NC(=O)[C@H](CS)NC(=O)Cc1ccc(-c2ccccc2)cc1)C(=O)NCCc1ccccc1`, the affinity in experiment [1] corresponds to a Ki of 210 nM. On to `N=C(N)NCCC[C@H](NC(=O)[C@H](CS)NC(=O)Cc1ccc(-c2ccccc2)cc1)C(=O)N[C@@H](Cc1ccc(O)cc1)C(=O)NCCc1ccccc1`, for which the Ki in experiment [2] is 2900 nM; in experiment [3], 15000 nM. For the compound `N=C(N)NCCC[C@@H](NC(=O)[C@H](CO)NC(=O)Cc1ccc(-c2ccccc2)cc1)C(=O)N[C@@H](Cc1ccccc1)C(=O)N[C@@H](Cc1ccccc1)C(N)=O`, in experiment [1], the Ki turned out to be 74000 nM.

Consider `NC(=O)C[C@H](NC(=O)Cc1ccc(-c2ccccc2)cc1)C(=O)N[C@H](CCCN=C(N)N)C(=O)N[C@@H](Cc1ccccc1)C(=O)NC(Cc1ccccc1)C(N)=O` (some centres not stated), for which the Ki in experiment [1] came to 38000 nM.

These data come from ChEMBL document CHEMBL1135661, “Design of noncovalent inhibitors of human cathepsin L. From the 96-residue proregion to optimized tripeptides” (J Med Chem, 2002).
